For 1 molecule, inhibition of growth results are on record in ChEMBL document CHEMBL3046951, “Volatile constituents from the leaves of Callicarpa japonica Thunb. and their antibacterial activities” (2004).

Holding throughout (assay type): functional
The test system of one test is Vibrio parahaemolyticus. In words: Antimicrobial activity against Vibrio parahaemolyticus ATCC 33844 assessed as growth inhibition rate at 4.64 mg/l after 72 hr by spectrophotometry. The note with it: ATCC 33844, 72 h, read-out: GI.
The test system of the next test is Salmonella typhimurium. Briefly: Antimicrobial activity against Salmonella enterica subsp. enterica serovar Typhimurium ATCC 14028 assessed as growth inhibition rate at 4.64 mg/l after 72 hr by spectrophotometry. The note with it: ATCC 14028, 72 h, read-out: GI. The gist of the method:
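Salmonella Typhimurium ATCC 14028 grown in nutrient broth at 30 °C, precultured 24 h, then subcultured 1:100 for 18 h before testing. Single volatile compounds (>95% pure) were added. OD was read every 24 h over 72 h in a Bioscreen C, with 10% Tween 80 as the comparison control.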

Another test deals with Staphylococcus aureus. In words: Antimicrobial activity against Staphylococcus aureus ATCC 25923 assessed as growth inhibition rate at 4.64 mg/l after 72 hr by spectrophotometry. The note with it: ATCC 25923, 72 h, read-out: GI.
The next test relates to Escherichia coli. In words: Antimicrobial activity against Escherichia coli O157:H7 ATCC 43894 assessed as growth inhibition rate at 4.64 mg/l after 72 hr by spectrophotometry. The note with it: O157:H7 ATCC 43894, 72 h, read-out: GI.
For another test, the system named is Listeria monocytogenes. Briefly: Antimicrobial activity against Listeria monocytogenes ATCC 19111 assessed as growth inhibition rate at 4.64 mg/l after 72 hr by spectrophotometry. The note with it: ATCC 19111, 72 h, read-out: GI. An outline of the steps: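 L. monocytogenes was grown at 30 °C in tryptic soy broth, subcultured for 18 h, and exposed to pure volatile compounds (>95% purity). Growth was followed by Bioscreen C optical density every 24 h for 72 h against a 10% Tween 80 control.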

For a further test, the system named is Bacillus cereus. In words: Antimicrobial activity against Bacillus cereus ATCC 11778 assessed as growth inhibition rate at 4.64 mg/l after 72 hr by spectrophotometry. The note with it: ATCC 11778, 72 h, read-out: GI. The gist of the method: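 Pure volatile compounds (purity >95%; one at 90%) were tested against B. cereus ATCC 11778. The strain was grown at 30 °C in nutrient broth for 24 h, then subcultured for 18 h. Optical density was read in a Bioscreen C every 24 h for 72 h, with 10% Tween 80 as the control.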

Take `C[C@@H]1CC[C@@H]2[C@@H]1[C@H]1[C@@H](CC[C@@]2(C)O)C1(C)C` [GLOBULOL]: the inhibition of growth at 4.64 µg/mL amounted to 0% with Vibrio parahaemolyticus; 0.8% in the test on Salmonella typhimurium; 8.3% with Staphylococcus aureus; 0% in the test on Escherichia coli; 6.3% in the test on Listeria monocytogenes; 1.9% with Bacillus cereus.
